The record followed here is the array DNA melting data of Ke et al. (doi:10.1101/2024.01.08.574731).

Data set [1] in a line: folding enthalpy; higher = less favourable; fluorescence melt of hairpins on a sequencing array, two-state fit. The following applies: sodium 0.088 M. The method in brief: (§1)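 Folding enthalpy and melting temperature come from bootstrapped two-state fits to Cy3 fluorescence of library hairpins carrying annealed Cy3 and quencher oligos on a sequenced MiSeq flow cell. Imaging was done in 50 mM Na-HEPES pH 8.0, 25 mM NaCl, stepping by 2.5 °C up to 60 °C, and signals were normalised to pre-quench Cy3 and to control constructs. Results of four replicates were combined by inverse variance, and fitted temperatures were raised by 9.35 °C to match UV melts.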

A short description of data set [2]: melting temperature; fluorescence melt of hairpins on a sequencing array, two-state fit, raised by 9.35 °C to match UV melts. The following applies: sodium 0.088 M. The method in brief: as §1

Regarding GGGGACGAAAGTCGTCCC ((((((....)))..))), in data set [1], the folding enthalpy was -20.8 kcal/mol. Moreover, in data set [2], the Tm is 61.3 °C.

Take GGGGACGAAAGTCTCCC ((((((....))).))): the folding enthalpy in data set [1] is -23.9 kcal/mol. In data set [2], the Tm stood at 60 °C.

GGGGACGAAAGTCTCCCC ((((((....)))..))): the folding enthalpy in data set [1] is -14.3 kcal/mol. Moreover, the Tm in data set [2] came out at 58.2 °C.

As for GGGGACGGAAACATCCCC (((((.(....).))))), the folding enthalpy in data set [1] was -32.8 kcal/mol. For the same sequence, the Tm in data set [2] was found to be 47 °C.

For the sequence GGGGACGGAAACGCCCCC ((((.((....)).)))), the folding enthalpy in data set [1] was -26.1 kcal/mol. In data set [2], the Tm came out at 57.9 °C.

GGGGAGGCGAAAGCCCCC (((..(((....)))))): the folding enthalpy in data set [1] is -14.2 kcal/mol. Besides, in data set [2], the Tm worked out at 64.5 °C.

With GGGGAGGGAAACCTCCTC (.(((((....))))).), the folding enthalpy in data set [1] is -15.6 kcal/mol. The Tm in data set [2] turned out to be 53.4 °C.

With GGGGATCGAAAGATACCC (((.(((....))).))), the folding enthalpy in data set [1] was -43.2 kcal/mol. Also, the Tm in data set [2] was determined as 62.3 °C.

For the sequence GGGGATGGAAACGTTCCC (((.(.(....).).))), in data set [1], the folding enthalpy was -30 kcal/mol. The Tm in data set [2] was determined as 39 °C.

Consider GGGGCAGGAAACCACCCC ((((..(....)..)))), for which the folding enthalpy in data set [1] is -28.6 kcal/mol. Moreover, the Tm in data set [2] came to 36.6 °C.

For the sequence GGGGCAGGAAACTACCCC ((((.((....)).)))), the folding enthalpy in data set [1] is -29.4 kcal/mol. Further, in data set [2], the Tm was 49 °C.

Consider GGGGCAGGAAACTGCCTC (.(((((....))))).), for which the folding enthalpy in data set [1] is -13.1 kcal/mol. For the same sequence, in data set [2], the Tm was 59.6 °C.

As for GGGGCAGGAAACTGCTCC ((.((((....)))).)), the folding enthalpy in data set [1] was -36.6 kcal/mol. Further, in data set [2], the Tm came to 60.2 °C.

Consider GGGGCCACGAAAGTGCCC (((..(((....)))))), for which, in data set [1], the folding enthalpy is -26.2 kcal/mol. For the same sequence, in data set [2], the Tm is 60 °C.

Turning to GGGGCCGAAAGGCATCCC ((((((....)))..))), the folding enthalpy in data set [1] was -13.9 kcal/mol. For the same sequence, the Tm in data set [2] was 54.9 °C.

As to GGGGCCGAAAGGCTGCCC ((((((....)))..))), the folding enthalpy in data set [1] is -14.2 kcal/mol. In addition, the Tm in data set [2] amounted to 46.4 °C.

For GGGGCTGGAAACGGTCCC (((.(.(....).).))), the folding enthalpy in data set [1] was -33 kcal/mol. Moreover, the Tm in data set [2] was found to be 49.6 °C.

Regarding GGGGGAGGAAACCCCCCC (((((.(....).))))), the folding enthalpy in data set [1] was -20.1 kcal/mol. Further, in data set [2], the Tm was determined as 55.1 °C.

For GGGGGCGAAAGCCAGCCC ((((((....)))..))), the folding enthalpy in data set [1] is -14.1 kcal/mol. Moreover, the Tm in data set [2] worked out at 51.8 °C.

Turning to GGGGGCGAAAGCCATCCC ((((((....)))..))), the folding enthalpy in data set [1] was -13.5 kcal/mol. In addition, the Tm in data set [2] is 51.5 °C.

For the sequence GGGGGCGGAAACGTCCCC ((((.((....)).)))), in data set [1], the folding enthalpy was -22.5 kcal/mol. Moreover, the Tm in data set [2] was found to be 67.4 °C.

As for GGGGGTGGAAACACCTCC ((.((((....)))).)), the folding enthalpy in data set [1] is -29.1 kcal/mol. Also, the Tm in data set [2] worked out at 54.9 °C.

On to GGGGTACGAAAGTATCCC (((.(((....))).))), for which the folding enthalpy in data set [1] was -33.5 kcal/mol. In addition, the Tm in data set [2] amounted to 58 °C.

As to GGGGTAGGAAACTGCTCC ((.(.((....)).).)), in data set [1], the folding enthalpy was -29.9 kcal/mol. Also, the Tm in data set [2] stood at 35.9 °C.

As for GGGGTCGAAAGACACCC ((((((....))).))), the folding enthalpy in data set [1] was -18.2 kcal/mol. Also, the Tm in data set [2] amounted to 63.1 °C.

As for GGGGTCGAAAGACTCCC ((((((....))).))), in data set [1], the folding enthalpy was -30.9 kcal/mol. For the same sequence, the Tm in data set [2] was determined as 57 °C.

For GGGGTCGGAAACGACCTC (.(((((....))))).), the folding enthalpy in data set [1] was -14.1 kcal/mol. Moreover, in data set [2], the Tm came out at 61.4 °C.

With GGGGTGACGAAAGTCCCC (((..(((....)))))), in data set [1], the folding enthalpy was -31.8 kcal/mol. Also, the Tm in data set [2] was 56 °C.

As for GGGGTGGGAAACCGCCCC ((((.((....)).)))), in data set [1], the folding enthalpy was -38.1 kcal/mol. For the same sequence, the Tm in data set [2] is 65.9 °C.

With GGGGTTACGAAAGTACCC (((..(((....)))))), in data set [1], the folding enthalpy was -22.8 kcal/mol. Further, the Tm in data set [2] was 51.4 °C.

GGGTAAGGAAACCTACCC (((((.(....).))))): the folding enthalpy in data set [1] was -30.6 kcal/mol. The Tm in data set [2] worked out at 42.9 °C.

For the sequence GGGTACACGAAAGTGCCC (((..(((....)))))), the folding enthalpy in data set [1] is -21.2 kcal/mol. In addition, the Tm in data set [2] amounted to 48 °C.

With GGGTACGAAAGTAAACCC ((((((....)))..))), the folding enthalpy in data set [1] is -28.4 kcal/mol. Moreover, the Tm in data set [2] is 47.3 °C.

Turning to GGGTACGAAAGTACGCCC ((((((....)))..))), the folding enthalpy in data set [1] is -13.3 kcal/mol. In addition, the Tm in data set [2] came to 46.1 °C.

Take GGGTACGAAAGTAGCCC ((((((....))).))): the folding enthalpy in data set [1] is -26.3 kcal/mol. In data set [2], the Tm turned out to be 56.2 °C.

With GGGTACGAAAGTAGGCCC ((((((....)))..))), the folding enthalpy in data set [1] is -20.1 kcal/mol. Moreover, the Tm in data set [2] stood at 38.6 °C.

As for GGGTACGAAAGTATCCC ((((((....))).))), the folding enthalpy in data set [1] is -37.3 kcal/mol. For the same sequence, the Tm in data set [2] is 51.8 °C.

GGGTACGCGAAAGCGCCC (((..(((....)))))): the folding enthalpy in data set [1] was -16.3 kcal/mol. The Tm in data set [2] stood at 47.2 °C.

Consider GGGTACGGAAACGTGCCC (((.(((....))).))), for which the folding enthalpy in data set [1] is -53.5 kcal/mol. Moreover, the Tm in data set [2] worked out at 60.1 °C.

As for GGGTACGGAAACGTGTCC ((..(((....)))..)), the folding enthalpy in data set [1] was -24.8 kcal/mol. Also, in data set [2], the Tm came out at 40.6 °C.

On to GGGTAGCGAAAGCTCCCC (((.(((....))).))), for which the folding enthalpy in data set [1] is -28 kcal/mol. Besides, the Tm in data set [2] came out at 55.1 °C.

GGGTAGGAAACTACCC ((((((....)))))): the folding enthalpy in data set [1] was -29.6 kcal/mol. For the same sequence, the Tm in data set [2] turned out to be 58.8 °C.

Consider GGGTATACGAAAGTACCC (((..(((....)))))), for which the folding enthalpy in data set [1] was -24.4 kcal/mol. Further, the Tm in data set [2] came to 45.6 °C.

With GGGTATCGAAAGATTCCC (((.(((....))).))), the folding enthalpy in data set [1] was -30.6 kcal/mol. Besides, in data set [2], the Tm was 48.8 °C.

Regarding GGGTATTCGAAAGAACCC (((..(((....)))))), the folding enthalpy in data set [1] was -22 kcal/mol. Further, in data set [2], the Tm came to 34.5 °C.

Consider GGGTCAGGAAACTGATCC ((.((((....)))).)), for which, in data set [1], the folding enthalpy is -38.9 kcal/mol. In addition, in data set [2], the Tm amounted to 51.9 °C.

GGGTCAGGAAACTGGCCC (((.(((....))).))): the folding enthalpy in data set [1] was -41.8 kcal/mol. Further, in data set [2], the Tm turned out to be 60.4 °C.

For GGGTCAGGAAACTGGCTC (.(.(((....))).).), the folding enthalpy in data set [1] is -24.5 kcal/mol. The Tm in data set [2] was 39.8 °C.

GGGTCCCGAAAGGGCCCC (((.(((....))).))): in data set [1], the folding enthalpy was -17.9 kcal/mol. The Tm in data set [2] was found to be 67.2 °C.

As to GGGTCCGAAAGGAGACCC ((((((....)))..))), in data set [1], the folding enthalpy is -22 kcal/mol. In data set [2], the Tm was 53.1 °C.

Turning to GGGTCCGAAAGGATACCC ((((((....)))..))), the folding enthalpy in data set [1] was -20.1 kcal/mol. The Tm in data set [2] is 50 °C.

On to GGGTCCGAAAGGATTCCC ((((((....)))..))), for which, in data set [1], the folding enthalpy was -22.2 kcal/mol. Also, the Tm in data set [2] turned out to be 44.1 °C.

Take GGGTCCGGAAACGGACTC (.(((((....))))).): in data set [1], the folding enthalpy was -15.2 kcal/mol. Besides, the Tm in data set [2] is 61.3 °C.

As to GGGTCCGGAAACGGATCC ((.((((....)))).)), the folding enthalpy in data set [1] is -38.1 kcal/mol. Besides, in data set [2], the Tm came out at 59.1 °C.
